Source: ChEMBL document CHEMBL1649231, “In vitro activities of panduratin A against clinical Staphylococcus strains” (2009)
In brackets after ≈: the same amount, converted by molar mass.

Legend:
Type in all cases: functional
Staphylococcus aureus [1] = assay: Antimicrobial activity against methicillin-resistant Staphylococcus aureus after 24 hrs by broth microdilution method
In short: (§1)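 Clinical isolates came from blood, body fluids, genital secretions, pus or sputum, identified conventionally or by Vitek. MICs were run by CLSI M7-A6 broth microdilution in Mueller-Hinton broth with 5 × 10^5 CFU/ml inoculum. Agents were twofold serially diluted, starting from 10% DMSO. Drug-free and uninoculated controls were included. Plates were incubated aerobically at 37°C for 24 h; MIC is the lowest concentration giving no visible growth.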

Staphylococcus aureus [2] = assay: Antimicrobial activity against methicillin-susceptible Staphylococcus aureus after 24 hrs by broth microdilution method; in short: as §1
Staphylococcus simulans [3] = assay: Antimicrobial activity against methicillin-resistant coagulase-negative Staphylococcus simulans after 24 hrs by broth microdilution method; in short: as §1
[4] = test system: Staphylococcus haemolyticus; assay: Bactericidal activity against methicillin-resistant coagulase-negative Staphylococcus haemolyticus after 24 hrs by plate counting method; settings: Staphylococcus haemolyticus, 24 h
[5] = test system: Staphylococcus haemolyticus; assay: Antimicrobial activity against methicillin-resistant coagulase-negative Staphylococcus haemolyticus after 24 hrs by broth microdilution method; in short: as §1
[6] = test system: Staphylococcus epidermidis; assay: Bactericidal activity against methicillin-resistant coagulase-negative Staphylococcus epidermidis after 24 hrs by plate counting method; settings: Staphylococcus epidermidis, 24 h
[7] = test system: Staphylococcus epidermidis; assay: Antimicrobial activity against methicillin-resistant coagulase-negative Staphylococcus epidermidis after 24 hrs by broth microdilution method; in short: as §1
Staphylococcus hominis [8] = assay: Bactericidal activity against methicillin-resistant coagulase-negative Staphylococcus hominis after 24 hrs by plate counting method; settings: Staphylococcus hominis, 24 h
Staphylococcus aureus [9] = assay: Bactericidal activity against methicillin-susceptible Staphylococcus aureus after 24 hrs by plate counting method
In short: (§2)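 Clinical staphylococcal isolates from patient body fluids, blood, genital secretions, pus or sputum; species by conventional methods or Vitek. Twofold dilutions in Mueller-Hinton broth, inoculum 5 × 10^5 CFU/ml, 37°C aerobic 24 h (CLSI M7-A6 microdilution). About 100 μl from each well without visible growth spread on MHA; 37°C 24 h. MBC = lowest concentration giving no growth on agar.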

Staphylococcus hominis [10] = assay: Antimicrobial activity against methicillin-resistant coagulase-negative Staphylococcus hominis after 24 hrs by broth microdilution method; in short: as §1
Staphylococcus aureus [11] = assay: Bactericidal activity against methicillin-resistant Staphylococcus aureus after 24 hrs by plate counting method
Staphylococcus simulans [12] = assay: Bactericidal activity against methicillin-resistant coagulase-negative Staphylococcus simulans after 24 hrs by plate counting method; settings: Staphylococcus simulans, 24 h; in short: as §2
Mammaliicoccus sciuri [13] = assay: Antimicrobial activity against methicillin-resistant coagulase-negative Staphylococcus sciuri after 24 hrs by broth microdilution method; in short: as §1
Mammaliicoccus sciuri [14] = assay: Bactericidal activity against methicillin-resistant coagulase-negative Staphylococcus sciuri after 24 hrs by plate counting method; settings: Mammaliicoccus sciuri, 24 h; in short: as §2
Staphylococcus hominis [15] = assay: Antimicrobial activity against methicillin-susceptible coagulase-negative Staphylococcus hominis after 24 hrs by broth microdilution method; in short: as §1
Staphylococcus hominis [16] = assay: Bactericidal activity against methicillin-susceptible coagulase-negative Staphylococcus hominis after 24 hrs by plate counting method; in short: as §2
[17] = test system: Staphylococcus epidermidis; assay: Antimicrobial activity against methicillin-susceptible coagulase-negative Staphylococcus epidermidis after 24 hrs by broth microdilution method; in short: as §1
[18] = test system: Staphylococcus epidermidis; assay: Bactericidal activity against methicillin-susceptible coagulase-negative Staphylococcus epidermidis after 24 hrs by plate counting method; in short: as §2
[19] = test system: Staphylococcus haemolyticus; assay: Antimicrobial activity against methicillin-susceptible coagulase-negative Staphylococcus haemolyticus after 24 hrs by broth microdilution method; in short: as §1
[20] = test system: Staphylococcus haemolyticus; assay: Bactericidal activity against methicillin-susceptible coagulase-negative Staphylococcus haemolyticus after 24 hrs by plate counting method; in short: as §2
Staphylococcus simulans [21] = assay: Antimicrobial activity against methicillin-susceptible coagulase-negative Staphylococcus simulans after 24 hrs by broth microdilution method; in short: as §1
Staphylococcus simulans [22] = assay: Bactericidal activity against methicillin-susceptible coagulase-negative Staphylococcus simulans after 24 hrs by plate counting method; in short: as §2
Mammaliicoccus sciuri [23] = assay: Antimicrobial activity against methicillin-susceptible coagulase-negative Staphylococcus sciuri after 24 hrs by broth microdilution method; in short: as §1
Mammaliicoccus sciuri [24] = assay: Bactericidal activity against methicillin-susceptible coagulase-negative Staphylococcus sciuri after 24 hrs by plate counting method; in short: as §2

## Cc1ccc(C(C)C)c(O)c1 [THYMOL]
Staphylococcus aureus [1]
  MIC50: 128 µg/mL (≈ 852 µM)
  MIC90: 128 µg/mL (≈ 852 µM)
Staphylococcus aureus [2]
  MIC50: 128 µg/mL (≈ 852 µM)
  MIC90: 128 µg/mL (≈ 852 µM)
Staphylococcus simulans [3]
  MIC50: 64 µg/mL (≈ 426 µM)
  MIC90: 128 µg/mL (≈ 852 µM)
[4]
  MBC: 64 µg/mL (≈ 426 µM)
[5]
  MIC50: 64 µg/mL (≈ 426 µM)
  MIC90: 128 µg/mL (≈ 852 µM)
[6]
  MBC: 64 µg/mL (≈ 426 µM)
[7]
  MIC50: 64 µg/mL (≈ 426 µM)
  MIC90: 128 µg/mL (≈ 852 µM)
Staphylococcus hominis [8]
  MBC: 64 µg/mL (≈ 426 µM)
Staphylococcus aureus [9]
  MBC50: 256 µg/mL (≈ 1700 µM)
  MBC90: 512 µg/mL (≈ 3410 µM)
Staphylococcus aureus [9]; Staphylococcus aureus, 24 h
  MBC: 128 µg/mL (≈ 852 µM)
Staphylococcus hominis [10]
  MIC50: 64 µg/mL (≈ 426 µM)
  MIC90: 128 µg/mL (≈ 852 µM)
Staphylococcus aureus [11]
  MBC50: 512 µg/mL (≈ 3410 µM)
Staphylococcus aureus [11]; Staphylococcus aureus, 24 h
  MBC: 256 µg/mL (≈ 1700 µM)
Staphylococcus simulans [12]
  MBC: 64 µg/mL (≈ 426 µM)
Mammaliicoccus sciuri [13]
  MIC50: 64 µg/mL (≈ 426 µM)
  MIC90: 128 µg/mL (≈ 852 µM)
Mammaliicoccus sciuri [14]
  MBC: 64 µg/mL (≈ 426 µM)
Staphylococcus hominis [15]
  MIC50: 64 µg/mL (≈ 426 µM)
  MIC90: 64 µg/mL (≈ 426 µM)
Staphylococcus hominis [16]
  MBC50: 256 µg/mL (≈ 1700 µM)
  MBC90: 512 µg/mL (≈ 3410 µM)
Staphylococcus hominis [16]; Staphylococcus hominis, 24 h
  MBC: 64 µg/mL (≈ 426 µM)
[17]
  MIC50: 64 µg/mL (≈ 426 µM)
  MIC90: 64 µg/mL (≈ 426 µM)
[18]
  MBC50: 256 µg/mL (≈ 1700 µM)
  MBC90: 512 µg/mL (≈ 3410 µM)
[18]; Staphylococcus epidermidis, 24 h
  MBC: 64 µg/mL (≈ 426 µM)
[19]
  MIC50: 64 µg/mL (≈ 426 µM)
  MIC90: 64 µg/mL (≈ 426 µM)
[20]
  MBC50: 256 µg/mL (≈ 1700 µM)
  MBC90: 512 µg/mL (≈ 3410 µM)
[20]; Staphylococcus haemolyticus, 24 h
  MBC: 64 µg/mL (≈ 426 µM)
Staphylococcus simulans [21]
  MIC50: 64 µg/mL (≈ 426 µM)
  MIC90: 64 µg/mL (≈ 426 µM)
Staphylococcus simulans [22]
  MBC50: 256 µg/mL (≈ 1700 µM)
  MBC90: 512 µg/mL (≈ 3410 µM)
Staphylococcus simulans [22]; Staphylococcus simulans, 24 h
  MBC: 64 µg/mL (≈ 426 µM)
Mammaliicoccus sciuri [23]
  MIC50: 64 µg/mL (≈ 426 µM)
  MIC90: 64 µg/mL (≈ 426 µM)
Mammaliicoccus sciuri [24]
  MBC50: 256 µg/mL (≈ 1700 µM)
  MBC90: 512 µg/mL (≈ 3410 µM)
Mammaliicoccus sciuri [24]; Mammaliicoccus sciuri, 24 h
  MBC: 64 µg/mL (≈ 426 µM)
